Compound activity from PubChem.
CHO parental Ca = counter-screen for OX1R antagonists: effect in parental CHO cells; parental CHO-K1, ATP-induced calcium, Fluo-8 fluorescence; inhibition, % at 5.6 µM; 330,000 tested, 0.63% active;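 active = inhibition above that plate's mean sample inhibition plus 3 SD, cut at about 26% in these data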;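 also: 0% = ATP-challenged DMSO wells and 100% = DMSO wells without ATP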
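Assay system: parental CHO cells; Read-out basis: percent inhibition of ATP-evoked calcium rise, normalized to controls; Benchmarks: ATP and no-ATP DMSO wells; Compound dosing: single nominal dose of 5.6 µM per compound; Signal: Fluo-8 calcium dye fluorescence; Also added: ATP as calcium-mobilizing challenge; Repeats: singlicate.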
TAAR1 antagonist = human TAAR1 antagonism. CHO RD-HGA16 TAAR1, Fluo-8 calcium fluorescence, antagonist. Q96RJ0. 360,000 tested, 1.5% active. inhibition, % at 3 µM;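 active = inhibition above a per-plate cutoff, the mean inhibition of test compounds on that plate plus 3 SD, cut at about 49% in these data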;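 also: 0% = DMSO plus EC80 beta-PEA response and 100% = DMSO alone without agonist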
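Material: CHO RD-HGA16 cells bearing hTAAR1; compound dosing: one-point dosing, 3 µM nominal final; schedule: dye loading 75 min at 37 °C, then 30 min room temperature; measured by: calcium fluorescence with Fluo-8; control set: vehicle and agonist controls; replication: n of 1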
OX1R antag-1 = antagonists of human orexin 1 receptor (OX1R); O43613; OX1R-expressing cells, FRET antagonist read-out; inhibition, % at 6.6 µM; 330,000 tested, 1.8% active; in the data active = inhibition mostly above about 38%, no sharp cut-off; inactive = mostly below about 40%;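 also: 0% = agonist challenge alone and 100% = reference antagonist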
Target sequence (O43613 whole entry, looked up): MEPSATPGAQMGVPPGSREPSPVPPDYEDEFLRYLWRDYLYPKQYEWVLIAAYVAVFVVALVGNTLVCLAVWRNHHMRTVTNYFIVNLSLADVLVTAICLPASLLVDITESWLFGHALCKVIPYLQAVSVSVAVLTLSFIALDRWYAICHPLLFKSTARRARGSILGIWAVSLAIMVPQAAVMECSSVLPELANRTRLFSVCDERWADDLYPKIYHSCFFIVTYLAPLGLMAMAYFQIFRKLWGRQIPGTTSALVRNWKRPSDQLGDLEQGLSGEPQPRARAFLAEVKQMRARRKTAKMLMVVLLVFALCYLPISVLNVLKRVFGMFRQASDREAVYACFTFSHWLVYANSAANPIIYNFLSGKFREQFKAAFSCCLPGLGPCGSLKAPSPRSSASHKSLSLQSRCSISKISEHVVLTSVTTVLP
GalR3 antagonist = blocks the human galanin receptor 3; 360,000 tested, 0.44% active; O60755; inhibition, % at 3 µM; HEK293 GalR3-CNG cAMP membrane potential fluorescence; galR3 body fused to GalR1 C-terminus;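 active = inhibition above the screen-wide average plus 3 SD, cut at about 13% in these data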;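 also: forskolin and galanin both at EC90 stimulate the cells; cAMP rise reported by CNG channel membrane potential dye signal; 0% = forskolin plus galanin with DMSO and 100% = forskolin alone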
Target sequence (O60755 1-299 limits assumed): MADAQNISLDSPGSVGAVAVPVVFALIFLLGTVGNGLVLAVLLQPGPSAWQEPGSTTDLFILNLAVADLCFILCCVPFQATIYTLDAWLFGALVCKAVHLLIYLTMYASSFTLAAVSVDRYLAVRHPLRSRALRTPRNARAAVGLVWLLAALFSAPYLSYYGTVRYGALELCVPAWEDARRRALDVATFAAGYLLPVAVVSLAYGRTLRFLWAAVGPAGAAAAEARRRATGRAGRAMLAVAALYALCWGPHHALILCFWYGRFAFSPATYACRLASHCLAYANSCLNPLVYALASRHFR
TAAR1 agonist = human TAAR1 agonism | Q96RJ0 | AID 624467 | 360,000 tested, 0.99% active | activation, % at 3 µM | CHO RD-HGA16 TAAR1, Fluo-8 calcium fluorescence; vehicle wells 0%, saturating PEA agonist 100%;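 active = activation above the mean activation of all test compounds in the run plus 3 SD, cut at about 38% in these data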
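System: CHO-derived RD-HGA16 cells with stable Gα16 and human TAAR1 / Times: 17-24 h plating, Fluo-8 75 min 37 °C, 30 min RT / Technique: calcium-sensitive Fluo-8 signal, excitation 470-495, emission 515-575 nm / Measure: % activation relative to PEA EC100 response / Benchmarks: DMSO and PEA EC100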
OX1R antag-2 = human HCRTR1 antagonism; 330,000 tested, 0.43% active; O43613; inhibition, % at 5 µM; CHO/OX1R cells, Fluo-8 calcium fluorescence, orexin A;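 active = inhibition above its plate's threshold, mean inhibition of all tested compounds on the plate plus 3 SD, cut at about 37% in these data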;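 also: 0% = orexin A challenge wells and 100% = SB-334867-A antagonist wells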
OX1R Fluo8 conf = OX1R (human) antagonism, confirmed | AID 492963 | 1,100 tested, 38% active | shares compounds with OX1R antag-2 | CHO/OX1R cells, orexin A calcium Fluo-8 fluorescence | inhibition, % at 5 µM; in the data active = inhibition above about 29%;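 also: 0% = agonist challenge alone and 100% = reference antagonist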
CHO Ca counter = counter-screen: parental CHO calcium response change, triplicate; shares compounds with OX1R antag-2; parental CHO-K1, ATP-induced calcium, Fluo-8 fluorescence; inhibition, % at 5.6 µM; 1,100 tested, 9.3% active;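 active = inhibition above a per-plate limit, the mean inhibition of that plate's test compounds plus 3 SD, cut at about 25% in these data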;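 also: 0% = ATP challenge with DMSO and 100% = DMSO without ATP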
OX1R HTRF conf = confirmation of human orexin 1 receptor antagonists, HTRF format; shares compounds with OX1R antag-1; OX1R-expressing cells, HTRF antagonist assay; inhibition, % at 6.6 µM; 1,800 tested, 49% active; in the data active = inhibition above about 55%;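 also: CHO cells expressing OX1R stimulated with orexin A at about EC80; 0% = agonist challenge alone and 100% = reference antagonist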
CHO-K1 HTRF = counter-screen: parental CHO-K1 HTRF response; shares compounds with OX1R antag-1; parental CHO-K1 cells, HTRF counterscreen; inhibition, % at 6.6 µM; 1,800 tested, 48% active; in the data active = inhibition above about 17%;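 also: 0% = agonist challenge with vehicle and 100% = vehicle alone without agonist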
nonsel antag count = nonselective antagonism, TAAR1 counter-screen | shares compounds with TAAR1 antagonist | counterscreen cell line, calcium fluorescence, antagonist mode | inhibition, % at 3 µM | 2,400 tested, 77% active | AID 651780; in the data active = inhibition above about 22%;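 also: CHO-Ga16 host cells stimulated with ATP at an EC80 level; 0% = agonist EC80 plus vehicle and 100% = vehicle without agonist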
TAAR1 antag conf = human TAAR1 antagonism, confirmed; shares compounds with TAAR1 antagonist; TAAR1-expressing cells, fluorescence antagonist read-out; inhibition, % at 3 µM; 2,400 tested, 40% active; in the data active = inhibition above about 49%;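 also: CHO-Ga16 host cells challenged with agonist PEA near its EC80; 0% = agonist at EC80 plus vehicle and 100% = vehicle with no agonist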
Ga16 ag counter-1 = counter-screen for TAAR1 antagonists: nonselective Ga16 agonists; activation, % at 3 µM; shares compounds with TAAR1 antagonist; Ga16-expressing cells, calcium fluorescence, agonist counterscreen; 2,400 tested, 18% active; in the data active = activation above about 12%;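 also: 0% = vehicle wells and 100% = saturating stimulus response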
TAAR1 ag count = counter-screen for human TAAR1 antagonists: TAAR1 agonists; hTAAR1 cell line, fluorescence activation, agonist mode; AID 651955; 2,400 tested, 2% active; shares compounds with TAAR1 antagonist; activation, % at 3 µM; in the data active = activation above about 37%;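 also: CHO cells stably expressing TAAR1 with calcium dye readout; 0% = DMSO vehicle and 100% = full agonist response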
TAAR1 ag confirm = human TAAR1 agonism, confirmed; shares compounds with TAAR1 agonist; 2,400 tested, 82% active; CHO RD-HGA16 TAAR1, Fluo-8 calcium fluorescence; scaled: DMSO 0%, maximal phenethylamine 100%; activation, % at 3 µM; AID 651783;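 active = activation above a cutoff set at the run's mean compound activation plus 3 SD, cut at about 39% in these data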
Ga16 ag counter-2 = nonselective agonist in parental cells, TAAR1 agonist counter-screen; shares compounds with TAAR1 agonist; CHO-Ga16 parental, Fluo-8 calcium fluorescence; normalized to maximal ATP response, DMSO zero; activation, % at 3 µM; 2,400 tested, 50% active; AID 651787;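 active = activation above the run cutoff, the mean activation over all tested wells plus 3 SD, cut at about 12% in these data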;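 also: 0% = DMSO wells and 100% = maximal ATP response on the peak over basal ratio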
TAAR1 desens = human TAAR1 agonist that also desensitizes the receptor. CHO RD-HGA16 hTAAR1, Fluo-8 calcium, beta-PEA response inhibition. shares compounds with TAAR1 agonist. 2,400 tested, 46% active. inhibition, % at 3 µM;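 active = inhibition above the run cutoff, the mean inhibition of all test compounds plus 3 SD, cut at about 49% in these data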;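 also: beta-PEA stimulus applied at its EC80; loss of beta-PEA calcium signal after compound pretreatment read as receptor desensitization; 0% = DMSO with beta-PEA at EC80 and 100% = DMSO alone without agonist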
Ga16 antag count = nonselective Ga16 antagonist in TAAR1 agonist counter-screen; shares compounds with TAAR1 agonist; CHO-Ga16 ATP-induced calcium, Fluo-8 fluorescence; inhibition, % at 3 µM; 2,400 tested, 39% active; AID 651952;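 active = inhibition above the plate's mean compound inhibition plus 3 SD, computed per plate, cut at about 22% in these data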;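 also: 0% = EC80 ATP with DMSO and 100% = DMSO wells without ATP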
The depositor's hits bear a star; / = not tested or not shown. The list is not random: actives were taken first. Their share in the collection is about 4.2%.

SMILES | CHO parental Ca | TAAR1 antagonist | OX1R antag-1 | GalR3 antagonist | TAAR1 agonist | OX1R antag-2 | OX1R Fluo8 conf | CHO Ca counter | nonsel antag count | TAAR1 antag conf | Ga16 ag counter-1 | TAAR1 ag count | others
O=[N+]([O-])c1ccc(N/N=C/c2ccccc2O)cc1 | 27 | 79* | 17 | -8 | 37 | 34 | 24 | 17 | 27* | 84* | 9 | 52*
c1ccc(Nc2nc(NCc3ccco3)c3ccccc3n2)cc1 | 18 | 41 | 16 | 4 | 56* | 31 | 15 | 15 | / | / | / | / | TAAR1 ag confirm=84*;Ga16 ag counter-2=8;TAAR1 desens=85*;Ga16 antag count=29*
CC1(C(=O)OCC(=O)Nc2nc(-c3ccc(F)c(F)c3)cs2)CC1(Cl)Cl (configuration not stated) | 18 | 88* | 32 | -3 | 4 | 28 | 14 | -2 | 49* | 76* | 9 | 3
C[C@@H]1CN([C@@H](C)CO)C(=O)c2cc(Br)cnc2O[C@H]1CN(C)S(=O)(=O)c1ccccc1 | / | 3 | / | -2 | 2 | / | / | / | / | / | / | /
COc1ccc(-c2cn3c(C)c(C(=O)Nc4cccc(NC(C)=O)c4)sc3n2)cc1 | 15 | 50* | 24 | -1 | 15 | 30 | 12 | -2 | 27* | 47 | 13* | 9
Cc1ccccc1-n1nc2c(c1NC(=O)CC(C)C)CS(=O)C2 (configuration not stated) | 1 | -8 | 2 | 4 | 1 | -9 | / | / | / | / | / | /
CN(/N=C/Cc1nnnn1-c1ccc(Cl)cc1)c1ccccc1 | -14 | -9 | 2 | 2 | 11 | -14 | / | / | / | / | / | /
O=C(c1ccncc1)c1ccc(N2CCN(C3CC(=O)N(Cc4ccccc4)C3=O)CC2)cc1 (configuration not stated) | 21 | 51* | 71* | -3 | 27 | 33 | -1 | 0 | 26* | 27 | 11 | 10 | OX1R HTRF conf=20;CHO-K1 HTRF=1
CSc1cccc(NC(=O)C2CCCN(S(=O)(=O)c3ccc(F)cc3)C2)c1 (configuration not stated) | -4 | 56* | 84* | 2 | 12 | 53* | 55* | -1 | 23* | 33 | 4 | 2 | OX1R HTRF conf=79*;CHO-K1 HTRF=2
Cc1ccc(S(=O)(=O)N2[C@@H](c3ccc(Cl)cc3)C(C(=O)O)=CC[C@H]2c2ccc(C(C)C)cc2)cc1 | -1 | 47 | 16 | -5 | 23 | -8 | / | / | / | / | / | /
O=C(Nn1c(Cc2cccs2)nc2ccccc2c1=O)c1cccs1 | -5 | 17 | 19 | -6 | 2 | -26 | / | / | / | / | / | /
CCC[C@@H](NS(=O)(=O)c1ccc(C)cc1)C(=O)Oc1ccc2c3c(c(=O)oc2c1)CCC3 | 24 | 90* | 6 | -2 | 8 | 23 | 39* | -21 | 47* | 70* | 11 | 10
CCOC(=O)c1nn(-c2ccc(Cl)cc2)c2nc(CC)c(C#N)c(=O)n12 | -16 | -11 | 13 | -7 | 1 | -30 | / | / | / | / | / | /
Cc1ccccc1S(=O)(=O)N1C(c2ccc(Cl)cc2)CC=C(C(=O)O)C1c1cccc(Cl)c1 (configuration not stated) | / | 3 | / | -5 | 1 | / | / | / | / | / | / | /
COc1ccc(CNC(=O)C(c2ccc(C)o2)N(Cc2cccs2)C(=O)Cc2cccs2)cc1 (configuration not stated) | 13 | 87* | 63 | -5 | 22 | 46* | 9 | -4 | 42* | 68* | 11 | 9
CCN(c1ccccc1)S(=O)(=O)c1cccc(C(=O)OCC(=O)c2c(N)n(C)c(=O)n(C)c2=O)c1 | / | 15 | / | -5 | 8 | / | / | / | / | / | / | /
Cc1ccc2c(c1)-c1nc3ccccc3cc1C2=NC1CCCCC1 | -7 | -7 | 52 | -5 | 4 | -2 | / | / | / | / | / | /
CC(=O)c1cccc(NC(=O)c2ccc(N(Cc3ccccc3C)S(C)(=O)=O)cc2)c1 | 2 | 57* | 22 | -2 | 20 | 24 | 22 | 7 | 37* | 50* | 12* | 11
O=C(Nc1nnc(-c2ccccc2Cl)o1)c1nc2ccccc2s1 | 20 | 74* | -1 | 3 | 134* | 31 | 6 | 1 | / | / | / | / | TAAR1 ag confirm=113*;Ga16 ag counter-2=81*;TAAR1 desens=64*;Ga16 antag count=36*
